Source: ChEMBL document CHEMBL4190373, “Tumor Targeting with Novel Pyridyl 6-Substituted Pyrrolo[2,3- d]Pyrimidine Antifolates via Cellular Uptake by Folate Receptor α and the Proton-Coupled Folate Transporter and Inhibition of De Novo Purine Nucleotide Biosynthesis” (J Med Chem, 2018)
One block for each compound: values may come before it. The source made the active and inactive calls. No cut-off for these calls is given here.

Key:
[1] = Growth inhibition of Chinese hamster R2(VC) cells after 96 hrs celltiter-blue assay; conditions: Cricetulus griseus
In short: (§1)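 CHO sublines expressing human PCFT (R2/PCFT4) or RFC (PC43-10), transporter-null R2, and empty-vector R2(VC). Continuous drug up to 1000 nM, up to 96 h, CellTiter-Blue fluorescence.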

[2] = Cytotoxicity in RFC-null Chinese hamster R2 cells assessed as reduction in cell viability measured after 96 hrs by Cell-Titer Blue assay; assay type: cell-based; conditions: Cricetulus griseus, R2, 96 h; in short: as §1
KB [3] = assay: Antiproliferative activity against human KB cells expressing human RFC/FR-alpha/PCFT assessed as reduction in cell viability measured after 96 hrs by Cell-Titer Blue assay; assay type: functional, cell-based
KB [4] = assay: Antiproliferative activity against human KB cells expressing human RFC/FR-alpha/PCFT assessed as reduction in cell viability measured after 96 hrs in presence of folic acid by Cell-Titer Blue assay; assay type: functional, cell-based
[5] = target: Folate receptor alpha (Homo sapiens) (UniProt P15328); assay: Displacement of [3H]folic acid from human FR-alpha receptor expressed in Chinese hamster RT16 cells measured after 15 mins; assay type: cell-based
Sequence of Folate receptor alpha (Homo sapiens) (P15328 25-234 limits assumed): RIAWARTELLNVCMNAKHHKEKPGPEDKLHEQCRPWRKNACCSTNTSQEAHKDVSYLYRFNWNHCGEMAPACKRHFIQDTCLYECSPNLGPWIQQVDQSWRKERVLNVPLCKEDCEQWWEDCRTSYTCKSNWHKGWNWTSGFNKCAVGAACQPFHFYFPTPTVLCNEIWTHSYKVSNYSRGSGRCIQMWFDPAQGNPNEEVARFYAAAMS
In short: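 RT16 (FRα) or D4 (FRβ) CHO cells, ~5 x 10^6 per dish, stripped of bound folate with pH 3.5 acetate buffer. Then incubated in HEPES-buffered saline pH 7.4 with 50 nM [3H]folic acid ± unlabeled ligand 1-1000 nM. Bound label normalized to protein. […] Mean ± SE, 3 experiments.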

[6] = target: Folate receptor beta (Homo sapiens) (UniProt P14207); assay: Displacement of [3H]folic acid from human FR-beta receptor expressed in Chinese hamster D4 cells measured after 15 mins; assay type: cell-based
Sequence of Folate receptor beta (Homo sapiens) (P14207 17-230 limits assumed): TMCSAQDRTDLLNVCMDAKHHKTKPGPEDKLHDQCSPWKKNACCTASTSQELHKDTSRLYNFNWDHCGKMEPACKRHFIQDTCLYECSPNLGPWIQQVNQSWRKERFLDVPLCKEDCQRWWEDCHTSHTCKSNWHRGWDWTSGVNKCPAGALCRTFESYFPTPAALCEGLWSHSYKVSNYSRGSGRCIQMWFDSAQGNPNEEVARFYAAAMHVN

KB [7] = assay: Antiproliferative activity against human KB cells expressing human RFC/FR-alpha/PCFT assessed as reduction in cell viability up to 1000 nM measured after 96 hrs in presence of thymidine by Cell-Titer Blue assay; assay type: functional, cell-based
KB [8] = assay: Antiproliferative activity against human KB cells expressing human RFC/FR-alpha/PCFT assessed as reduction in cell viability up to 1000 nM measured after 96 hrs in presence of adenosine by Cell-Titer Blue assay; assay type: functional, cell-based
KB [9] = assay: Antiproliferative activity against human KB cells expressing human RFC/FR-alpha/PCFT assessed as reduction in cell viability up to 1000 nM measured after 96 hrs in presence of AICA by Cell-Titer Blue assay; assay type: functional, cell-based
IGROV-1 [10] = assay: Antiproliferative activity against human IGROV1 cells expressing human FR-alpha/PCFT assessed as reduction in cell viability measured after 96 hrs in presence of folic acid by Cell-Titer Blue assay; assay type: functional, cell-based; conditions: IGROV-1, 96 h
In short: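 IGROV1 growth inhibition in folate-free RPMI 1640 with 10% dialyzed FBS, 2 nM leucovorin and 2 mM L-glutamine, with 200 nM folic acid added to block FR-mediated uptake. Drug present continuously up to 1000 nM for up to 96 h. Readout by CellTiter-Blue fluorescence.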

[11] = target: T1, Proton-coupled folate transporter (Homo sapiens) (UniProt Q96NT5); assay: Inhibition of [3H]MTX uptake at human PCFT expressed in Chinese hamster R2/PCFT4 cells at 1 uM at pH 5.5 by scintillation counting method relative to control; assay type: cell-based
T1 sequence (whole entry): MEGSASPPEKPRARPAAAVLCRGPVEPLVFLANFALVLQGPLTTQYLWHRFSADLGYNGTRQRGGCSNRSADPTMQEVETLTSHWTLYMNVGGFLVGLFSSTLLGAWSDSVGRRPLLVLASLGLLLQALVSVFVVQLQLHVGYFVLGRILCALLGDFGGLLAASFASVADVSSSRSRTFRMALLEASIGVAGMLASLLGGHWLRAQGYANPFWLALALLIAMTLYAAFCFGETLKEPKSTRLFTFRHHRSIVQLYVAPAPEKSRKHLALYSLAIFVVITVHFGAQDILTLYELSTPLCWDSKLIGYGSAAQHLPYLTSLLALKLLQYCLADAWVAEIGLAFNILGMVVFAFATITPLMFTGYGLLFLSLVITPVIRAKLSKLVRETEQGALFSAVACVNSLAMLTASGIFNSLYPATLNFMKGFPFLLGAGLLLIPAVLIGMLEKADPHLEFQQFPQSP
In short: (§2)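 Buffers: MES-buffered saline pH 5.5 or HEPES-buffered saline pH 6.8, with 1 or 10 µM inhibitor. Quenched with ice-cold DPBS, counted by scintillation, normalized to protein and untreated controls. Mean ± SE, 3 experiments.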

[12] = target: T1, Proton-coupled folate transporter (Homo sapiens); assay: Inhibition of [3H]MTX uptake at human PCFT expressed in Chinese hamster R2/PCFT4 cells at 10 uM at pH 5.5 by scintillation counting method relative to control; assay type: cell-based; in short: as §2
[13] = target: T1, Proton-coupled folate transporter (Homo sapiens); assay: Inhibition of [3H]MTX uptake at human PCFT expressed in Chinese hamster R2/PCFT4 cells at 10 uM at pH 6.8 by scintillation counting method relative to control; assay type: cell-based; in short: as §2
[14] = target: T1, Proton-coupled folate transporter (Homo sapiens); conditions: 1 uM
[15] = target: T1, Proton-coupled folate transporter (Homo sapiens); assay: Inhibition of [3H]MTX uptake at human PCFT expressed in Chinese hamster R2/PCFT4 cells at 1 to 10 uM at pH 5.5 to 6.8 by scintillation counting method; assay type: cell-based; in short: as §2
[16] = target: T2, Trifunctional purine biosynthetic protein adenosine-3 (Homo sapiens, UniProt P22102); assay: Inhibition of GARFTase in human KB cells assessed as decrease in [14C]formyl GAR accumulation preincubated for 30 mins followed by [14C]glycine addition measured after 15 hrs in presence of azaserine by ion-exchange chromatographic assay; assay type: cell-based
T2 sequence (P22102 whole entry): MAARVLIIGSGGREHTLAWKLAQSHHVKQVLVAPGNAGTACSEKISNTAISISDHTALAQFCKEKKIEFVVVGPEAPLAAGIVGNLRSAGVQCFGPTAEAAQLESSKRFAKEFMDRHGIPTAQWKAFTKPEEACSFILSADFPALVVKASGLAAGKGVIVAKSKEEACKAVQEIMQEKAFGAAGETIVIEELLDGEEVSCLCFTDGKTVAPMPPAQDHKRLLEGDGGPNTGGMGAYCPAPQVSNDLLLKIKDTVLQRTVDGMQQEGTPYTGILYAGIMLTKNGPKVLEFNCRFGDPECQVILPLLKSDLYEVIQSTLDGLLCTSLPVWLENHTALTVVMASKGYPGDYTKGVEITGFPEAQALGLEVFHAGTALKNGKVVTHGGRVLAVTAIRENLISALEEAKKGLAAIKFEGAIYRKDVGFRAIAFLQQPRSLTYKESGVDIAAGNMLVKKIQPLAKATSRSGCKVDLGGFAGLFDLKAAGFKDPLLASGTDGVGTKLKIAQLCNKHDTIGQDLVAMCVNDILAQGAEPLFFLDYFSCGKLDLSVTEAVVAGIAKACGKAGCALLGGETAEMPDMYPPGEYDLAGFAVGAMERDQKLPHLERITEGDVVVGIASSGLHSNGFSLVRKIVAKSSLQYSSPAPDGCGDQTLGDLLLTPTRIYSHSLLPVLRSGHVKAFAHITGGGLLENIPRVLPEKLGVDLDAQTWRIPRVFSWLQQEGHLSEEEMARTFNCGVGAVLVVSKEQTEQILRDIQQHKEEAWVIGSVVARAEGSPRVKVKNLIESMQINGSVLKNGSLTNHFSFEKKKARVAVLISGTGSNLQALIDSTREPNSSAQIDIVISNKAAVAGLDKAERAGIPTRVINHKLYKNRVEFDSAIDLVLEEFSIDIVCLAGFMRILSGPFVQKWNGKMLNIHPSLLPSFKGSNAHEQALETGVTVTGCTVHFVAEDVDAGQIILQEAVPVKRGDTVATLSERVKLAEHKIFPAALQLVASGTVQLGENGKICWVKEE

Mus musculus [17] = assay: Toxicity in folate-deficient diet fed ICR SCID mouse assessed as body weight loss at […], iv administered every 4 days for 4 times starting on day 3 measured twice per week; conditions: in vivo
IGROV-1 [18] = assay: Antitumor activity against human IGROV1 cells xenografted in folate-deficient diet ICR SCID mouse assessed as tumor growth delay time at […], iv administered every 4 days for 4 times starting on day 3 measured twice per week
IGROV-1 [19] = assay: Antiproliferative activity against human IGROV1 cells expressing human FR-alpha/PCFT assessed as reduction in cell viability measured after 96 hrs by Cell-Titer Blue assay; assay type: functional, cell-based; conditions: IGROV-1, 96 h
[20] = target: T3, Proton-coupled folate transporter (Homo sapiens, UniProt Q96NT5); assay: Inhibition of [3H]MTX uptake at human PCFT expressed in Chinese hamster R2/PCFT4 cells at pH 5.5 measured after 2 mins by Dixon plot analysis; assay type: cell-based
T3 sequence (Q96NT5 whole entry): T1 sequence (whole entry)

IGROV-1 [21] = assay: Antitumor activity against human IGROV1 cells xenografted in folate-deficient diet fed ICR SCID mouse assessed as tumor growth delay time at 150 mg/kg, iv administered every 2 days for 8 times starting on day 3 measured twice per week; assay type: functional
In short: (§3)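 Female SCID mice, 10 weeks, ~20 g. Fed folate-deficient or folate-replete diet from 14 days before bilateral s.c. IGROV1 tumor fragments (30-60 mg, trocar). […] Weighed daily, tumors measured twice weekly. Growth delay = T-C days to 1000 mg, median.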

Mus musculus [22] = assay: Toxicity in folate-deficient diet fed ICR SCID mouse assessed as body weight loss at 150 mg/kg, iv administered every 2 days for 8 times starting on day 3 measured twice per week; assay type: organism-based; conditions: in vivo, 48 h; in short: as §3
IGROV-1 [23] = assay: Antitumor activity against human IGROV1 cells xenografted in folate-deficient diet fed ICR SCID mouse assessed as tumor growth inhibition at 150 mg/kg, iv administered every 2 days for 8 times starting on day 3 measured twice per week up to 49 days; assay type: functional, organism-based; in short: as §3
IGROV-1 [24] = assay: Antitumor activity against human IGROV1 cells xenografted in high folate diet fed ICR SCID mouse assessed as tumor growth inhibition at 150 mg/kg, iv administered every 2 days for 8 times starting on day 3 measured twice per week; assay type: functional, organism-based; in short: as §3

Compound: CN(Cc1cnc2nc(N)nc(N)c2n1)c1ccc(C(=O)N[C@@H](CCC(=O)O)C(=O)O)cc1 [METHOTREXATE]
IC50 [1]: > 1000 nM

IC50 (KB [3]): 667 nM
IC50 (KB [4]): > 1000 nM
inhibition [5]: inactive
inhibition [6]: inactive
Compound: Nc1nc2[nH]c(CCCCc3cccc(C(=O)N[C@@H](CCC(=O)O)C(=O)O)n3)cc2c(=O)[nH]1
IC50 [2]: > 1000 nM
IC50 [1]: > 1000 nM
Activity (KB [7]): Active
Activity (KB [8]): inactive
Activity (KB [9]): inactive

Compound: Nc1nc2[nH]c(CCCCc3ccc(C(=O)N[C@@H](CCC(=O)O)C(=O)O)cc3)cc2c(=O)[nH]1
IC50 [2]: > 1000 nM
IC50 [1]: > 1000 nM
IC50 (KB [4]): > 1000 nM
IC50 (IGROV-1 [10]): > 1000 nM
inhibition [5]: Active
inhibition [11]: 50%
inhibition [12]: > 90%
inhibition [13]: 35%
inhibition [14]: 0%

inhibition [15]: inactive
Compound: CN(Cc1cnc2nc(N)nc(N)c2n1)c1ccc(C(=O)N[C@@H](CCCNC(=O)c2ccccc2C(=O)O)C(=O)O)cc1

Compound: Nc1nc2[nH]c(CCCCc3ccc(C(=O)N[C@@H](CCC(=O)O)C(=O)O)cn3)cc2c(=O)[nH]1
IC50 [2]: > 1000 nM
IC50 [1]: > 1000 nM
IC50 (KB [3]): 17.4 nM
IC50 (KB [4]): > 1000 nM
inhibition [5]: Active
inhibition [6]: Active
Activity (KB [7]): Active
Activity (KB [8]): inactive
IC50 [16]: 4.8 nM
Activity (KB [9]): inactive

inhibition [11]: 85%
inhibition [13]: 75%
inhibition [14]: 40%
Compound: Nc1nc2[nH]cc(CCc3ccc(C(=O)N[C@@H](CCC(=O)O)C(=O)O)cc3)c2c(=O)[nH]1 [PEMETREXED]
IC50 [2]: 849 nM
Activity (Mus musculus [17]): 14%
Time (IGROV-1 [18]): 0 days

Compound: Nc1nc2[nH]c(CCCCc3ccc(C(=O)N[C@@H](CCC(=O)O)C(=O)O)nc3)cc2c(=O)[nH]1
IC50 [2]: > 1000 nM
IC50 [1]: > 1000 nM
IC50 (KB [3]): 0.37 nM
IC50 (KB [4]): 368 nM
IC50 (IGROV-1 [19]): 0.68 nM
IC50 (IGROV-1 [10]): 846 nM
inhibition [11]: 70%
inhibition [12]: > 90%
inhibition [13]: 40%
Ki [20]: 332 nM
Activity (KB [7]): Active
Activity (KB [8]): inactive
Time (IGROV-1 [21]): 45 days
Activity (Mus musculus [22]): 5%
Activity (KB [9]): inactive
TGI (IGROV-1 [23]): Active
TGI (IGROV-1 [24]): inactive
inhibition [14]: 10%

Compound: C#CCC(Cc1cnc2nc(N)nc(N)c2n1)c1ccc(C(=O)N[C@@H](CCC(=O)O)C(=O)O)cc1 (mixture of isomers) [PRALATREXATE]
IC50 [2]: 819 nM
IC50 [1]: > 1000 nM

IC50 (KB [3]): > 1000 nM
IC50 (KB [4]): > 1000 nM
Compound: Nc1nc2[nH]c(CCC#Cc3ccc(C(=O)N[C@@H](CCC(=O)O)C(=O)O)cn3)cc2c(=O)[nH]1
IC50 [2]: > 1000 nM
IC50 [1]: > 1000 nM

IC50 (KB [3]): > 1000 nM
IC50 (KB [4]): > 1000 nM
Compound: Nc1nc2[nH]c(CCC#Cc3ccc(C(=O)N[C@@H](CCC(=O)O)C(=O)O)nc3)cc2c(=O)[nH]1
IC50 [2]: > 1000 nM
IC50 [1]: > 1000 nM

IC50 (KB [3]): > 1000 nM
IC50 (KB [4]): > 1000 nM
Compound: Nc1nc2[nH]c(CCC#Cc3cccc(C(=O)N[C@@H](CCC(=O)O)C(=O)O)n3)cc2c(=O)[nH]1
IC50 [2]: > 1000 nM
IC50 [1]: > 1000 nM
